Test results from ChEMBL document CHEMBL1914440, “Discovery of potent, selective, and orally bioavailable alkynylphenoxyacetic acid CRTH2 (DP2) receptor antagonists for the treatment of allergic inflammatory diseases” (J Med Chem, 2011).
Values after ≈ are worked out from the molar mass of the structure shown. Blank lines part the entries; values can stand above or below the compound they belong to.

Assays:
[1] = target: T1, Prostaglandin D2 receptor 2 (Homo sapiens, UniProt Q9Y5Y4); assay: Displacement of [3H]PGD2 from human CRTH2 expressed in chinese hamster CHO cells by liquid scintillation counting; assay type: cell-based
T1 sequence (Q9Y5Y4 whole entry): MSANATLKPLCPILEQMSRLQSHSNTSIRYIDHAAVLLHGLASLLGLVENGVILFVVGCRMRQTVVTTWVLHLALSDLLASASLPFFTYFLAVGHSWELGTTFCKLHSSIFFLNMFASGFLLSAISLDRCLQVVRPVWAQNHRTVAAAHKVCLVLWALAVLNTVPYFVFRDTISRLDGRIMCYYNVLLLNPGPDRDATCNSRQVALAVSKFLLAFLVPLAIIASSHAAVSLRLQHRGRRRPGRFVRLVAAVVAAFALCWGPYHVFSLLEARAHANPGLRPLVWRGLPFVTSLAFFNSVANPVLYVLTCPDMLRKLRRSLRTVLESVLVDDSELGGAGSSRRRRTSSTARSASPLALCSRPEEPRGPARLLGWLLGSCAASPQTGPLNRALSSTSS
In short: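 Scintillation proximity competition assay: 2–5 μg human CRTH2 cell membranes, 1.5 nM [3H]PGD2, WGA-SPA beads, 10 mM HEPES/KOH pH 7.4, 10 mM MnCl2, protease inhibitors, 1% DMSO; 90 min, room temperature, shaking. Nonspecific binding defined with 1 μM PGD2. Ki by Cheng–Prusoff, mean of ≥3 independent dose–response experiments.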

[2] = Percentage unbound in human plasma; assay type: ADME, cell-free
[3] = Percentage unbound in rat plasma; assay type: ADME, cell-free
[4] = Percentage unbound in mouse plasma; assay type: ADME, cell-free
[5] = Clearance in BALB/c mouse at 5 mg/kg, po by LC/MS/MS analysis; assay type: ADME, organism-based; design: dose 5 mg/kg, route oral; settings: in vivo
[6] = Oral bioavailability in BALB/c mouse at 5 mg/kg by LC/MS/MS analysis; assay type: ADME, organism-based; settings: in vivo
In short: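 Mouse PK after a 5 mg/kg oral dose.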

[7] = AUC in BALB/c mouse at 1 mg/kg, po; assay type: ADME, organism-based; design: dose 1 mg/kg, route oral; settings: plasma
[8] = target: T2, Prostaglandin D2 receptor 2 (Mus musculus, UniProt Q9Z2J6); assay: Displacement of [3H]PGD2 from mouse CRTH2 expressed in human HEK cells by liquid scintillation counting; assay type: cell-based, HEK293
T2 sequence (Q9Z2J6 whole entry): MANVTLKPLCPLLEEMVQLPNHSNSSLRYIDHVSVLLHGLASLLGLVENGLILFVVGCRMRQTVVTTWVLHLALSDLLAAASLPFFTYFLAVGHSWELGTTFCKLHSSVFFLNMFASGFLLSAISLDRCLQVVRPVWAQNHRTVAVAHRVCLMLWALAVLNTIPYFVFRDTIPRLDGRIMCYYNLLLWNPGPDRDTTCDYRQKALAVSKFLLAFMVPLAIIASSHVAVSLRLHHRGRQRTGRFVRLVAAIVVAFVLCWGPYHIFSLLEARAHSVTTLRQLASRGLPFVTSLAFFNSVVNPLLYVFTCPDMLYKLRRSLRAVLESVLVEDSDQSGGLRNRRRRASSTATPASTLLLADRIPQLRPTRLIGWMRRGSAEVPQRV
In short: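 Mouse CRTH2 cDNA stably expressed in HEK293(EBNA) cells (hygromycin-selected) and membranes made by nitrogen cavitation. SPA competition uses 2–5 μg membranes, 1.5 nM [3H]PGD2, HEPES/KOH pH 7.4 with 10 mM MnCl2, 1% DMSO, 90 min at room temperature. Nonspecific binding defined with 1 μM PGD2. Ki by Cheng–Prusoff, ≥3 independent experiments.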

[9] = target: T1, Prostaglandin D2 receptor 2; assay: Antagonist activity human CRTH2 expressed in chinese hamster CHO cells assessed as inhibition of PGD2-induced [35S]GTPgamma binding by liquid scintillation counting; assay type: functional, cell-based
In short: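 10 μg human CRTH2 membranes in 20 mM HEPES/KOH pH 7.4, 10 mM MgCl2, 10 μg/mL saponin, 3 μM GDP, 150 mM NaCl, 2% DMSO, 30 °C. Preincubated 10 min, then 0.15 nM [35S]GTPγS for 30 min; stopped by centrifugation. Antagonism tested against 80 nM PGD2. Nonspecific binding with 10 μM GTPγS. Run without BSA.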

[10] = target: Prostaglandin E2 receptor EP2 subtype (Homo sapiens) (UniProt P43116); assay: Inhibition of EP2 receptor at 10 uM
In short: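 Selectivity screen: panel of 50 receptor and ion-channel targets, tested at 10 μM; EP2 by binding assay; GABA-gated Cl− channel from rat. Result expressed as % inhibition.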

[11] = Intrinsic clearance in human liver microsomes assessed per mg of protein at 1 uM by LC/MS/MS analysis; assay type: ADME, Microsome
[12] = Intrinsic clearance in rat liver microsomes assessed per mg of protein at 1 uM by LC/MS/MS analysis; assay type: ADME, Microsome
[13] = Apparent permeability across human Caco2 cells at 1 uM after 2 hrs by LC/MS/MS analysis; assay type: ADME, cell-based; settings: Caco-2
[14] = Solubility of the compound at pH 7.4; assay type: physicochemical; settings: buffer
[15] = Solubility of the compound at pH 1.2; assay type: physicochemical; settings: buffer
[16] = Half life in BALB/c mouse at 1 mg/kg, iv by LC/MS/MS analysis; assay type: ADME, organism-based; design: dose 1 mg/kg, route intravenous; settings: in vivo
[17] = Half life in BALB/c mouse at 5 mg/kg, po by LC/MS/MS analysis; assay type: ADME, organism-based; design: dose 5 mg/kg, route oral; settings: in vivo
[18] = AUC in BALB/c mouse at 5 mg/kg, po by LC/MS/MS analysis; assay type: ADME, organism-based; design: dose 5 mg/kg, route oral; settings: plasma
[19] = target: T3, Prostaglandin D2 receptor (Homo sapiens, UniProt Q13258); assay: Binding affinity to DP1
T3 sequence (Q13258 whole entry): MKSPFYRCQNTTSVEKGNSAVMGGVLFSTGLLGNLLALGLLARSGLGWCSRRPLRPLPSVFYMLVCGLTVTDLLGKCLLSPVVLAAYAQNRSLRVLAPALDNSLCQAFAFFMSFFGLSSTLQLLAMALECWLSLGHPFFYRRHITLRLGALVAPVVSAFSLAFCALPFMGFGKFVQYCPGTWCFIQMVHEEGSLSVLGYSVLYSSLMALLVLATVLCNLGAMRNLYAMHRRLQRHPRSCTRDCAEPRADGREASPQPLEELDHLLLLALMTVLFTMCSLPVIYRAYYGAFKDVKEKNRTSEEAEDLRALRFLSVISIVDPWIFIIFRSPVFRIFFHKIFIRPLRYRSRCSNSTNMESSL

[20] = target: Aldo-keto reductase family 1 member B1 (Homo sapiens, UniProt P15121); assay: Antagonist activity at AR; assay type: functional
Mus musculus [21] = assay: Antiinflammatory activity in BALB/c mouse model assessed as inhibition of ovalbumin-induced eosinophil accumulation in bronchoalveolar lavage fluid at 3 mg/kg, po administered 1 hr prior to and 7 hrs after ovalbumin challenge for 3 days measured 8 hrs after final dose by cell counting; assay type: functional; settings: Lung
In short: (§1)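 Compound given by oral gavage 1 h before and 7 h after each challenge. BAL taken 8 h after the last challenge. Total cells counted by hemocytometer; eosinophils counted on DiffQuik-stained cytospins. Reported as mean % inhibition ± SEM.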

Mus musculus [22] = assay: Antiinflammatory activity in BALB/c mouse model assessed as inhibition of ovalbumin-induced eosinophil accumulation in bronchoalveolar lavage fluid at 10 mg/kg, po administered 1 hr prior to and 7 hrs after ovalbumin challenge for 3 days measured 8 hrs after final dose by cell counting; assay type: functional; settings: Lung; in short: as §1
Mus musculus [23] = assay: Antiinflammatory activity in BALB/c mouse model assessed as inhibition of ovalbumin-induced eosinophil accumulation in bronchoalveolar lavage fluid at 30 mg/kg, po administered 1 hr prior to and 7 hrs after ovalbumin challenge for 3 days measured 8 hrs after final dose by cell counting; assay type: functional; settings: Lung; in short: as §1
Mus musculus [24] = assay: Antiinflammatory activity in BALB/c mouse contact hypersensitivity model assessed as inhibition of FITC-mediated ear swelling at 3 mg/kg, po administered 1 hr prior to and 7 hrs after the FITC-challenge measured 24 hrs after final dose; assay type: functional
In short: (§2)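 Female 9-week-old BALB/c mice sensitized on days 0 and 1 with 0.5% FITC in acetone/dibutyl phthalate (sham group: vehicle only). Right ear challenged on day 6 with 0.5% FITC. Compound given by oral gavage 1 h before and 7 h after challenge. Ear thickness measured before and 24 h after challenge. Reported as mean % inhibition ± SEM.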

Mus musculus [25] = assay: Antiinflammatory activity in BALB/c mouse contact hypersensitivity model assessed as inhibition of FITC-mediated ear swelling at 10 mg/kg, po administered 1 hr prior to and 7 hrs after the FITC-challenge measured 24 hrs after final dose; assay type: functional; in short: as §2
Mus musculus [26] = assay: Antiinflammatory activity in BALB/c mouse contact hypersensitivity model assessed as inhibition of FITC-mediated ear swelling at 30 mg/kg, po administered 1 hr prior to and 7 hrs after the FITC-challenge measured 24 hrs after final dose; assay type: functional; in short: as §2
[27] = target: T3, Prostaglandin D2 receptor; assay: Antagonist activity at DP1 by cAMP functional assay
In short: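 DP1 functional antagonism measured in a cAMP assay.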

[28] = Lipophilicity, log D of the compound at pH 7.4; assay type: physicochemical; settings: buffer
[29] = Half life in BALB/c mouse at 1 mg/kg, iv and 5 mg/kg, po by LC/MS/MS analysis; assay type: ADME, organism-based; settings: in vivo
[30] = Thermodynamic solubility of the compound in aqueous solution at pH 7.4; assay type: physicochemical; settings: read-out: Therm_solubility

Sequence of Prostaglandin E2 receptor EP2 subtype (Homo sapiens) (P43116 whole entry): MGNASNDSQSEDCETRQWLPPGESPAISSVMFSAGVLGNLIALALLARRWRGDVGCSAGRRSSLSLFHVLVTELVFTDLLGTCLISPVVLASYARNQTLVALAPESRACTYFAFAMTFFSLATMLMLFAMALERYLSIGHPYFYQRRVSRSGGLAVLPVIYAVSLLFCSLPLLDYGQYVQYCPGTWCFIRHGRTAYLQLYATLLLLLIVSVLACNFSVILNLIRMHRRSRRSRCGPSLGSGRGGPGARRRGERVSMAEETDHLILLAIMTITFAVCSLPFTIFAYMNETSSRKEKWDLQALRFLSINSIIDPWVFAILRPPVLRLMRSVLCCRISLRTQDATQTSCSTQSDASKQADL

Ki [1]: 3.5 nM | fraction unbound [2]: 0.007 | fraction unbound [3]: 0.003 | fraction unbound [4]: 0.025 | CL/F [5]: 11.7 mL/min/kg | bioavailability [6]: 141% | AUC [7]: 1390 ng·h/mL
SMILES: CS(=O)(=O)c1ccc(Cl)c(C#Cc2cc(Cl)ccc2OCC(=O)O)c1

Ki [1]: 2 nM | Ki [8]: 2.4 nM | IC50 [9]: 7 nM | inhibition [10]: 54% | fraction unbound [2]: 0.004 | fraction unbound [3]: 0.004 | fraction unbound [4]: 0.008 | microsomal CLint at 1 µM [11]: < 10 µL/min/mg | microsomal CLint at 1 µM [12]: < 10 µL/min/mg | Papp at 2 h, 1 µM [13]: 5.2 ×10⁻⁶ cm/s | CL/F [5]: 16.7 mL/min/kg | bioavailability [6]: 80% | solubility [14]: 242 µg/mL (≈ 595 µM) | solubility [15]: < 2 µg/mL | half-life [16]: 1.7 h | half-life [17]: 3.9 h | AUC [18]: 3730 ng·h/mL | Ki [19]: 1580 nM | IC50 [20]: 172 nM | IC50 [27]: 10000 nM
SMILES: CCCS(=O)(=O)c1ccc(C)c(C#Cc2cc(Cl)ccc2OCC(=O)O)c1
inhibition in vivo at 3 mg/kg (Mus musculus [21]): 29% | inhibition in vivo at 10 mg/kg (Mus musculus [22]): 54% | inhibition in vivo at 30 mg/kg (Mus musculus [23]): 81% | inhibition in vivo at 3 mg/kg (Mus musculus [24]): 23% | inhibition in vivo at 10 mg/kg (Mus musculus [25]): 56% | inhibition in vivo at 30 mg/kg (Mus musculus [26]): 52%

Ki [1]: 37 nM | fraction unbound [2]: 0.033 | fraction unbound [3]: 0.057 | fraction unbound [4]: 0.034 | Papp at 2 h, 1 µM [13]: 1.8 ×10⁻⁶ cm/s | logD [28]: -1.4 | CL/F [5]: 13.3 mL/min/kg | half-life [29]: 4.4 h | solubility thermodynamic [30]: 193 µg/mL (≈ 489 µM)
SMILES: CN(C)S(=O)(=O)c1cncc(C#Cc2cc(Cl)ccc2OCC(=O)O)c1
